Source: ChEMBL document CHEMBL5096209, “Structure-Activity Studies of 3,9-Diazaspiro[5.5]undecane-Based γ-Aminobutyric Acid Type A Receptor Antagonists with Immunomodulatory Effect” (J Med Chem, 2021)

How the values were obtained:
[1] = Induction of cell proliferation of human CD8-positive T cells at 50 uM measured after 96 hrs in presence of alprazolam by flow cytometry analysis relative to control; format: functional
Method in brief: (§1)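 Human PBMC from leukocyte cones were CFSE-stained (5 μM) and held at high density overnight. They were then stimulated with soluble anti-CD3 OKT3 (100 pg/mL) plus alprazolam 33 μM, with test compound at 50 μM, for 96 h. CD4+/CD8+ proliferation was measured by CFSE dilution on flow cytometry, at least six independent experiments.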

[2] = Efflux ratio of apparent permeability across basolateral to apical side over apical to basolateral side in MDCK; format: ADME, cell-based, Canis lupus familiaris; conditions: dog
Method in brief: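 MDR1-transfected MDCK monolayers, 0.5 μM test compound added apically or basally. Bidirectional apparent permeability measured in triplicate. Efflux ratio is B→A permeability divided by A→B permeability.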

CD4+ve Th = experiment: Induction of cell proliferation of human CD4+ve Th cells at 50 uM measured after 96 hrs in presence of alprazolam by flow cytometry analysis relative to control; format: functional; method in brief: as §1

Cc1cccc(C(=O)N2CCC3(CCNCC3)CC2)c1
Activity [1]: 20% | efflux ratio [2]: 11.5 | Activity (CD4+ve Th): 20%
